Screening data as filed in PubChem.
bCat KO growth: beta-catenin-lacking colon tumor cell growth suppression; AID 818; 140,000 tested, 1.5% active; HCT116 beta-catenin knockout viability, CellTiter-Glo, 60 h; stronger effect = lower value; viability, % at 10 µM;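 active = viability at or under a set limit, the compound median less 4 SD, cut at about 6% in these data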;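 also: 0% = Hyamine 1622 control at 20 µM and 100% = untreated cell control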
L major viab: reduces viability of Leishmania major promastigotes | resazurin fluorescence viability | inhibition, % at 10 µM | 200,000 tested, 9% active | AID 1063; in the data active = inhibition above about 50%;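 also: promastigotes grown with compound for 44 hours at 28 °C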
PTEN del growth: PTEN-deleted cell growth suppression; HCT116 PTEN-null viability, CellTiter-Glo, 60 h; stronger effect = lower value; viability, % at 10 µM; 140,000 tested, 1.2% active;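 active = viability at or below a set limit, 4 SD under the median of all tested compounds, cut at about 3.7% in these data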;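 also: PTEN knockout HCT116 line with beta catenin targeted HCT116 as companion control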
Autophagy mod: alters autophagy in cells | MEF GFP-LC3 puncta imaging; test concentration mostly 10 µM | calls only at 10 µM (by protocol) | 190,000 tested, 0.98% active | AID 463193;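 active = percentage of spot-positive cells more than 3 SD above its plate mean, without a fluorescence outlier flag or 80% toxicity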;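 also: spot-positive cell cutoff set from DMSO-treated cells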
Dynein transport: dynein cargo transport inhibition. z-score, hits read low. 220,000 tested, 0.47% active. 3617.4 mouse cells, GR-EGFP nuclear translocation imaging; test concentration mostly 20 µM; stimulated with dexamethasone, 1 µM; stronger effect = lower value;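 active = plate z-score of nuclear minus cytoplasmic receptor signal below a set negative limit, without overly bright fluorescence or cell loss, cut at about -3.5 in these data, passing the limit was not always enough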;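 also: z-score of nuclear minus cytoplasmic ring GR-EGFP intensity difference per well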
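Buffer or medium: tet-free medium with charcoal-stripped serum / Also added: dexamethasone agonist, 1.0 µM final, for 30 min / Timing: induction 48 h, compound 1 h, agonist 30 min / Measured by: high-content fluorescence imaging after fixation / Read-out: nuclear-to-cytoplasmic GR-EGFP distribution per well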
The depositor's hits bear a star; i = inactive; x = no result given; + = active, no number. Most compounds without a hit are left out; they make up all but 9.2% or so of the library.

SMILES	bCat KO growth	L major viab	PTEN del growth	Autophagy mod	Dynein transport
CCOC(=O)C1CCN(C2CCN(Cc3nc(-c4ccccc4)no3)CC2)CC1	x	79.8*	x	i	-1.17
O=C(NCCCn1ccnc1)C(=O)NCC1OCCCN1S(=O)(=O)c1ccc(Cl)cc1 (stereo not given)	86.0	51.5*	90.0	i	-0.39
O=C(NCCC1=CCCCC1)C(=O)NCC1OCCCN1S(=O)(=O)c1cc(F)ccc1F (stereo not given)	x	4.3	x	i	-0.884
CC[n+]1c(/C=C2/C=C(C)CC(C)(C)C2)sc2ccc(OC)cc21	7.5	100.1*	3.9	i	-1.42
COc1ccc2c(CC(=O)Nc3ccccc3N3CCOCC3)coc2c1	x	x	x	x	0.716
COc1cccc(OC)c1C(=O)Oc1ccc2c(c1)O/C(=C\c1ccncc1)C2=O	58.9	93.8*	55.7	i	1.14
CC(=O)Nc1ccc(Sc2ncccc2C(=O)Nc2ccc(F)cc2)cn1	97.6	-11.9	92.8	i	-0.622
COc1cc(/C=N/NC(=O)c2cccnc2)ccc1OCC(=O)N1CCOCC1	98.6	-9.5	101.2	i	-0.235
COCc1cc(CN2CCN(C)CC2)c(O)c2ncccc12	69.4	100.4*	80.7	i	0.654
COC(=O)CCN(C(=O)c1cccc(OC(C)=O)c1)c1ccccn1	97.5	3.0	102.2	i	0.346
O=C(Nc1ccccc1)c1ccc(S(=O)(=O)N2CCCCC2)cc1	87.0	2.2	96.3	x	1.03
COc1cc(NC(=O)COC(=O)/C=C/c2ccc(OC)c(OC)c2)cc(OC)c1	x	18.2	x	i	1.05
O=C(NC(=S)Nc1ccc(N2CCOCC2)cc1)c1ccc2c(c1)OCCO2	84.1	1.7	100.7	i	1.34
CC(NC(=S)NCCN1CCOCC1)C12CC3CC(CC(C3)C1)C2 (stereo not given)	x	90.5*	x	i	-0.203
Cc1nc2ccc(NC(=O)N(C)c3ccccc3)cc2s1	95.3	-5.5	96.3	i	-0.00931
O=C(Nc1ccccc1F)c1ccc(OCc2ccccc2)cc1	97.0	-7.2	99.2	+	1.83
COc1ccccc1-n1cnnc1SC(C)C(=O)Nc1ccc(NC(C)=O)cc1 (stereo not given)	x	-5.6	x	i	-1.18
COc1ccc(-c2ccccc2)cc1NCc1ccc(OC)c(OC)c1	87.0	98.5*	92.3	i	-0.347
Cn1cc(CNCc2cn(C)nc2-c2ccc(C3CCCCC3)cc2)cn1	x	93.6*	x	i	0.875
Oc1c(N=Nc2ccccn2)ccc2ccccc12	1.8*	100.2*	2.0*	+	-0.74
C=CCc1c(C)nc(C)nc1N/N=C/c1ccccc1O	89.1	98.8*	76.2	i	0.104
Cc1ccc(OCCOC(=O)CCc2nc3ccccc3c(=O)[nH]2)cc1	x	-11.5	x	i	-0.0957
O=C(NCc1ccccc1)C1=C[C@H](c2ccc(C(F)(F)F)cc2)C[C@H](OCc2ccc(CO)cc2)O1	x	14.5	x	i	2.72
COc1ccc(N=C2SC(CC(=O)Nc3ccccc3)C(=O)N2CCc2ccccn2)cc1 (stereo not given)	86.5	60.4*	86.6	i	0.078
O=C(NCc1cccc(Cl)c1)c1cccnc1	98.3	-1.4	98.2	i	-0.352
SMILES	bCat KO growth	L major viab	PTEN del growth	Autophagy mod	Dynein transport
CC(CN1CCOCC1)C(=O)O (stereo not given)	96.0	-3.8	100.4	i	0.651
O=C(CN1CCN(c2ccccc2)CC1)N1CCc2[nH]c3ccccc3c2C1	71.1	90.8*	72.4	i	0.197
COc1ccc(/C=N/Nc2nc(NCc3ccco3)nc(Nc3ccc(OC)cc3)n2)cc1	99.9	77.2*	94.0	i	-1.23
Cc1cc(/C=C2\SC(=S)N(Cc3ccco3)C2=O)c(C)n1-c1ccccc1	75.1	1.6	80.2	+	-2.11
N#Cc1ccc(-c2ccc(F)cc2)nc1Oc1ccc(Cl)c(Cl)c1	2.0*	-11.7	1.7*	i	-0.479
Cc1ccc(C(=O)CN2C(=O)c3ccccc3S2(=O)=O)cc1	x	x	x	x	-0.0307
O=C1OC(/C=C/c2ccccc2)=NC/1=C/C=C/c1ccccc1	84.6	-5.7	94.1	i	-0.714
CCOC(=O)N1CCN(CC(=O)Nc2ccc(OC)cc2)CC1	110.9	-6.1	93.7	i	-0.554
COc1ccc(CCNC(=O)C(C(=O)c2ccccc2)n2ccccc2=O)cc1OC (stereo not given)	96.5	-6.6	93.9	i	-0.887
COC(C#CCCN(C)C)(c1ccccc1)c1ccccc1	86.3	99.6*	92.3	i	-0.37
Cc1nc(CN(C)C(=O)c2ccccc2OC2CCN(S(C)(=O)=O)CC2)cs1	x	0.1	x	+	0.295
O=C(CSc1ccc(Br)cc1)Nc1ccccc1Oc1ccccc1	92.8	-3.2	92.2	i	-0.638
CC(=O)NC1C(=O)N=C(SC(C)C(=O)Nc2cccc(Cl)c2)NC1=O (stereo not given)	x	63.4*	x	i	0.417
Cc1nn(Cc2ccc(Cl)cc2)c(C)c1NC(=O)c1cc(-c2ccc3c(c2)OCO3)on1	91.9	20.2	83.5	i	-0.5
O=C(CCCn1c(=S)[nH]c2ccc(Br)cc2c1=O)N1CCN(c2ccccn2)CC1	75.3	18.6	69.6	i	-0.146
COc1ccccc1NC(=O)CC(c1ccc(OC(C)C)cc1)c1ccccc1OC (stereo not given)	79.5	20.1	69.6	i	-0.878
CC(C)Oc1ccc(CNC2CCOC(C)(C)C2)cc1 (stereo not given)	103.8	86.3*	99.7	i	-0.552
CCOc1ccc2nc(NC(=O)CCC(=O)c3cccs3)sc2c1	93.9	-5.5	88.6	i	-1.41
C=CCNC(=O)c1ccccc1NC(=O)c1ccc(Cl)c(S(=O)(=O)Nc2ccccc2)c1	44.1	57.6*	35.7	i	0.575
CCOC(=O)Cc1nc2cc(Cl)ccc2o1	x	0.9	x	i	1.26
S=C(NCCN1CCOCC1)N/N=C/c1c2ccccc2cc2ccccc12	61.9	6.8	64.5	+	3.18
Cc1ccc(CN=c2c([N+](=O)[O-])nn(-c3cccc(C)c3)n2O)cc1	x	19.6	x	i	-0.985
COc1ccc(OC)c(NC(=O)CC2SC(=Nc3ccccc3)N(CCc3ccccn3)C2=O)c1 (stereo not given)	87.5	54.9*	77.0	i	-1.33
Cc1nnsc1SCCNC(=O)Nc1ccc(Cl)cc1	x	-9.2	x	i	-0.0538
CCOc1cc(S(=O)(=O)n2ccc(C)n2)ccc1Br	x	-7.0	x	i	1.62
SMILES	bCat KO growth	L major viab	PTEN del growth	Autophagy mod	Dynein transport
CCN(CC)c1ccc(NC(=O)c2ccccc2F)cc1S(=O)(=O)Nc1ccccc1OC	73.1	99.9*	79.2	i	-0.442
CCOC(=O)C1(CCCc2ccccc2)CCN(C(=O)C2CCCN(C(N)=O)C2)CC1 (stereo not given)	x	9.3	x	i	-0.439
CN1CCN(NC(=O)CN2C(=O)/C(=C/c3ccccc3Cl)SC2=S)CC1	88.8	47.5	102.9	i	-0.711
CN(c1ccccc1)S(=O)(=O)c1ccc(NC(=S)NC(=O)C2CC2)cc1	89.7	74.7*	89.8	i	-0.534
COc1cc(C2C(C#N)=C(N)Oc3cc(O)ccc32)cc(OC)c1OC (stereo not given)	17.8	-0.3	17.4	+	-0.837
CCOC(=O)c1[nH]c2c(c1-c1ccccc1)C(=O)CC(c1ccc(OC)c(OC)c1)C2 (stereo not given)	30.6	53.9*	17.7	i	0.951
CCOC(=O)c1csc(-c2snnc2C)n1	x	x	x	x	0.992
